The values that follow come from ChEMBL document CHEMBL4004850, “Rational design of reversible inhibitors for trehalose 6-phosphate phosphatases” (Eur J Med Chem, 2017).

The test system of assay [1] is Mycobacterium tuberculosis. Nature of the assay: Activity at Mycobacterium tuberculosis T6PP.
Assay [2] has as its system Shigella boydii. Description: Activity at Shigella boydii T6PP.
For assay [3], the system named is Ascaris suum. Nature of the assay: Inhibition of Ascaris suum T6PP using T6P as substrate assessed as fraction of enzyme unbound with compound by measuring ratio of initial velocities of T6P substrate hydrolysis in presence and absence of compound at 1 mM after 5 mins by BioMol green dye based HTS assay. The procedure, abridged:
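T6P is at half saturation ([T6P] = Km), with and without 1 mM inhibitor, at 25 °C. Released phosphate is detected with dye (30 min incubation) by A625. The reported value is V_I/V, the initial-velocity ratio.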

For assay [4], the system named is Ascaris suum. Nature of the assay: Activity at Ascaris suum T6PP.
For assay [5], the system named is Salmonella enterica subsp. enterica serovar Typhimurium. Nature of the assay: Activity at Salmonella typhimurium T6PP.
Assay [6] deals with T1, Trehalose-phosphatase (Brugia malayi) (UniProt A8NS89).
T1 sequence (whole entry): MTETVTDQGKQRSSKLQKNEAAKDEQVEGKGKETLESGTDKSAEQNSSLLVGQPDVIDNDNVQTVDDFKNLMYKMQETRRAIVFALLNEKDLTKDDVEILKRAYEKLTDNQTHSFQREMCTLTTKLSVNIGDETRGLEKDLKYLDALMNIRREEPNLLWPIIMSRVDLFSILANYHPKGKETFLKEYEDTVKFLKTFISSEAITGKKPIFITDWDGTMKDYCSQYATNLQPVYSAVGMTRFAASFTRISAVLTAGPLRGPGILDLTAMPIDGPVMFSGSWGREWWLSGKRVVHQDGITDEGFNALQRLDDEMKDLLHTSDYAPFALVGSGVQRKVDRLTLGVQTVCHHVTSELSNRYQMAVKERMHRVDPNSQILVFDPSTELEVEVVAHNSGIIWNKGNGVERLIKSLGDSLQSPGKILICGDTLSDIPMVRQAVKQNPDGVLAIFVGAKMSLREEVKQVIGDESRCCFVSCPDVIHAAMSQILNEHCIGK
Description: Inhibition of Brugia malayi T6PP using T6P as substrate assessed as fraction of enzyme unbound with compound by measuring ratio of initial velocities of T6P substrate hydrolysis in presence and absence of compound at 1 mM […] by BioMol green dye based HTS assay.

Assay [7] concerns Salmonella enterica subsp. enterica serovar Typhimurium. Nature of the assay: Inhibition of Salmonella typhimurium T6PP using T6P as substrate assessed as fraction of enzyme unbound with compound by measuring ratio of initial velocities of T6P substrate hydrolysis in presence and absence of compound at 1 mM after 5 mins by BioMol green dye based HTS assay. The procedure, abridged:
(§1)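 Freshly purified St-T6PP or Sb-T6PP (5–25 nM) in 50 mM Hepes pH 7.5, 25 mM NaCl, 2 mM MgCl₂, 5% glycerol at 25 °C. T6P at half saturation (Km) for each enzyme. Hydrolysis rate was compared with and without 1 mM inhibitor; phosphate read at 625 nm after 30 min incubation. The ratio VI/V gives the fraction of enzyme not inhibitor-bound.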

Assay [8] deals with Shigella boydii. Description: Inhibition of Shigella boydii T6PP using T6P as substrate assessed as fraction of enzyme unbound with compound by measuring ratio of initial velocities of T6P substrate hydrolysis in presence and absence of compound at 1 mM after 5 mins by BioMol green dye based HTS assay. In a few lines:
as §1

Assay [9] can be described thus: Inhibition of Salmonella typhimurium T6PP using T6P as substrate by Lineweaver-Burk plot analysis. More on the design: species or system Salmonella enterica subsp. enterica serovar Typhimurium. The procedure, abridged: (§2)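 Continuous phosphate-release assay (EnzChek, MESG/purine nucleoside phosphorylase) at 25 °C. Initial velocities of T6P hydrolysis by T6PP were taken at varied T6P with inhibitor at 0, Ki and 2×Ki. Km and Vmax come from double-reciprocal plots.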

Assay [10] is described as follows: Inhibition of Ascaris suum T6PP using T6P as substrate by Lineweaver-Burk plot analysis.
The test system of assay [11] is Shigella boydii. Description: Inhibition of Shigella boydii T6PP assessed as Km for substrate using T6P as substrate by Lineweaver-Burk plot analysis. In a few lines: as §2
Assay [12] concerns Salmonella enterica subsp. enterica serovar Typhimurium. Description: Inhibition of Salmonella typhimurium T6PP assessed as Vmax for substrate using T6P as substrate by Lineweaver-Burk plot analysis. In a few lines:
as §2

Assay [13] is described as follows: Inhibition of Shigella boydii T6PP using T6P as substrate by Lineweaver-Burk plot analysis. The procedure, abridged: as §2
The subject of assay [14] is Shigella boydii. Nature of the assay: Inhibition of Shigella boydii T6PP assessed as Vmax for substrate using T6P as substrate by Lineweaver-Burk plot analysis. In a few lines:
as §2

Assay [15] deals with Salmonella enterica subsp. enterica serovar Typhimurium. Description: Inhibition of Salmonella typhimurium T6PP assessed as Km for substrate using T6P as substrate by Lineweaver-Burk plot analysis. In a few lines: as §2
Assay [16] relates to Ascaris suum. Description: Inhibition of Ascaris suum T6PP assessed as Vmax for substrate using T6P as substrate by Lineweaver-Burk plot analysis. In a few lines:
as §2

The target in assay [17] is T2, Trehalose-phosphatase (Brugia malayi, UniProt A8NS89).
T2 sequence (A8NS89 whole entry): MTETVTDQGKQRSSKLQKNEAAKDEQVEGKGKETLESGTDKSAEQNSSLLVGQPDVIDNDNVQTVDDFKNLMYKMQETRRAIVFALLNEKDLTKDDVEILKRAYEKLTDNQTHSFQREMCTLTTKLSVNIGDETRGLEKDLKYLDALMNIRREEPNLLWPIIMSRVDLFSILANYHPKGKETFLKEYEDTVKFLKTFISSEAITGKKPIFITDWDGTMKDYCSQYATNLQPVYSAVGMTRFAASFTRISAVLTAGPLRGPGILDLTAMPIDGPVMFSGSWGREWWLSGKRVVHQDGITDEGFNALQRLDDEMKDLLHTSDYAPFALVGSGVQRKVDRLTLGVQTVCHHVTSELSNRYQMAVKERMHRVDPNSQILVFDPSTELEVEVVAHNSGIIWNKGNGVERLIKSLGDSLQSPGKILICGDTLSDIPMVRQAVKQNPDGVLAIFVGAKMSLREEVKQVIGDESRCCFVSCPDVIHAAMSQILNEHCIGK
Description: Competitive inhibition of Brugia malayi T6PP using T6P as substrate by Lineweaver-Burk plot analysis. In a few lines: as §2

The subject of assay [18] is Ascaris suum. Description: Inhibition of Ascaris suum T6PP assessed as Km for substrate using T6P as substrate by Lineweaver-Burk plot analysis. In a few lines: as §2
The target of assay [19] is T2, Trehalose-phosphatase. Nature of the assay: Reversible competitive inhibition of Brugia malayi T6PP using T6P as substrate by Lineweaver-Burk plot analysis.

On to `O=P(O)(O)OC[C@H]1O[C@@H](Oc2ccccc2)[C@H](O)[C@@H](O)[C@@H]1O`, for which the kcat turned out to be 0.71 ×10⁻² /s in assay [1], 0.71 ×10⁻² /s in the assay with Shigella boydii [2], 0.96 ×10⁻² /s in the assay on Ascaris suum [4] and 0.41 ×10⁻² /s in assay [5]. The Ratio in the assay on Ascaris suum [3] was 0.98; in [6], 0.79; in assay [7] it was 0.77; in the assay with Shigella boydii [8] it was 0.94.

Broadly, the Ki is a dissociation constant, usually derived from enzyme kinetics or from competition with a known ligand. Read a low Ki as higher affinity. Broadly, the Km is the concentration of substrate that gives half-maximal velocity. By Vmax is commonly meant the top rate of the reaction or transport when substrate is in excess. Regarding `CCCCCCCCc1ccc(O[C@@H]2O[C@H](COS(=O)(=O)O)[C@@H](O)[C@H](O)[C@H]2O)cc1`, the Ki in assay [9] was 120 µM; in [10] it was 180 µM; in assay [13] it was 13 µM; at Trehalose-phosphatase [17], 60 to 61 µM. Also, the Ratio was 0.02 in the assay with Ascaris suum [3], 0.07 in assay [6], 0.01 in [7] and 0.04 in the assay on Shigella boydii [8]. The Km in the assay on Shigella boydii [11] was 222 µM; in assay [15], 428 µM; in the assay with Ascaris suum [18] it was 336 µM. In addition, the Vmax in assay [12] was 0.183 µM/s; in the assay with Shigella boydii [14], 0.495 µM/s; in the assay on Ascaris suum [16], 0.343 µM/s.

In the case of `O=S(=O)(O)OC[C@H]1O[C@@H](Oc2ccccc2)[C@H](O)[C@@H](O)[C@@H]1O`, the Ratio with Ascaris suum [3] stood at 0.92; in assay [6] it was 0.52; in assay [7], 0.81; in the assay on Shigella boydii [8] it was 0.76. This molecule also had a Ki on Trehalose-phosphatase [19] of 800 to 830 µM.

For `O=S(=O)(O)OC[C@H]1O[C@H](Oc2ccccc2)[C@H](O)[C@@H](O)[C@@H]1O`, the Ratio in the assay on Ascaris suum [3] came to 0.71; in assay [6], 0.42; in assay [7], 0.64; in the assay on Shigella boydii [8], 0.76. On Trehalose-phosphatase [19], this molecule displayed a Ki of 320 µM.

As to `CCCCCCc1ccc(O[C@H]2O[C@H](COS(=O)(=O)O)[C@@H](O)[C@H](O)[C@H]2O)cc1`, the Ki in assay [9] is 280 µM; in assay [10], 350 µM; in assay [13] it was 78 µM; on Trehalose-phosphatase [17] it was 80 to 82 µM. For the same molecule, the Km with Shigella boydii [11] came out at 239 µM; in assay [15], 394 µM; in the assay on Ascaris suum [18], 353 µM. Besides, the figures for the Vmax (in [12]; with Shigella boydii [14]; in the assay with Ascaris suum [16]) were 0.495 µM/s, 0.541 µM/s and 0.631 µM/s, respectively.
